The source made the active and inactive calls. No cut-off for these calls is given here.
Key:
Bos taurus [1] = species on record: Bos taurus; assay: Inhibition of bovine heart mitochondrial NADH oxidase complex I/III/IV assessed as remaining activity at 1 uM by spectrophotometry relative to untreated control
Bos taurus [2] = species on record: Bos taurus; assay: Inhibition of bovine heart mitochondrial NADH oxidase complex I/III/IV assessed as remaining activity at 5 uM by spectrophotometry relative to untreated control
Bos taurus [3] = species on record: Bos taurus; assay: Inhibition of bovine heart mitochondrial NADH oxidase complex I/III/IV assessed as remaining activity at 10 uM by spectrophotometry relative to untreated control
Lymphocyte [4] = assay: Inhibition of lipid peroxidation in diethyl maleate-treated human lymphocytes obtained from FRDA patient at 100 to 250 nM after 16 hrs using C11-BODIPY581/591 by FACS analysis; format: functional, cell-based
Procedure, shortened: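 FRDA lymphocytes depleted of glutathione with DEM, probed with C11-BODIPY581/591. Green (oxidized) fluorescence read by flow cytometry at 490/510 nm. Median mean fluorescence taken relative to untreated control and converted to % lipid peroxidation scavenging; mean ± SEM, n = 3.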

Lymphocyte [5] = assay: Inhibition of ROS generation in diethyl maleate-treated human lymphocytes obtained from FRDA patient compound pretreated at 100 to 500 nM for 16 hrs using DCFH-DA by FACS analysis; format: functional, cell-based
Procedure, shortened: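 FRDA lymphocytes pretreated with compounds at 100, 250 and 500 nM for 16 h, then given DEM for 80 min to raise ROS. Stained with DCFH-DA for 15 min, then DCF fluorescence read by flow cytometry. Reported as % ROS scavenging; mean ± SEM of three experiments run in duplicate.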

Lymphocyte [6] = assay: Inhibition of oxidative stress-induced mitochondrial membrane depolarization in diethyl maleate-treated human lymphocytes obtained from FRDA patient assessed as cells with intact mitochondrial membrane potential at 250 nM pretreated for 16 hrs using TMRM by FACS analysis (reference value: 95%); format: functional; set-up: scale not given: the % may be the effect or the level left
Lymphocyte [7] = assay: Inhibition of oxidative stress-induced mitochondrial membrane depolarization in diethyl maleate-treated human lymphocytes obtained from FRDA patient assessed as cells with intact mitochondrial membrane potential at 100 nM pretreated for 16 hrs using TMRM by FACS analysis (reference value: 95%); format: functional; set-up: scale not given: the % may be the effect or the level left
Lymphocyte [8] = assay: Inhibition of oxidative stress-induced mitochondrial membrane depolarization in diethyl maleate-treated human lymphocytes obtained from FRDA patient assessed as cells with intact mitochondrial membrane potential at 500 nM pretreated for 16 hrs using TMRM by FACS analysis (reference value: 95%); format: functional; set-up: scale not given: the % may be the effect or the level left
Lymphocyte [9] = assay: Increase in ATP production in CoQ10-deficient lymphocytes (unknown origin) assessed as cellular ATP level at 5 uM after 48 hrs using luciferin-luciferase reaction by bioluminescence assay relative to control; format: functional
Procedure, shortened: (§1)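 CoQ10-deficient lymphocyte line GM17932 grown in glucose-free RPMI 1640 with 25 mM galactose, 2 mM glutamine and 10% dialyzed FBS, forcing oxidative phosphorylation. Incubated with compounds at 5, 10 or 25 µM for 48 h. Total intracellular ATP measured by luciferin–luciferase reaction, expressed as % of untreated control.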

Lymphocyte [10] = assay: Increase in ATP production in CoQ10-deficient lymphocytes (unknown origin) assessed as cellular ATP level at 10 uM after 48 hrs using luciferin-luciferase reaction by bioluminescence assay relative to control; format: functional; procedure, shortened: as §1
Lymphocyte [11] = assay: Increase in ATP production in CoQ10-deficient lymphocytes (unknown origin) assessed as cellular ATP level at 25 uM after 48 hrs using luciferin-luciferase reaction by bioluminescence assay relative to control; format: functional; procedure, shortened: as §1
Lymphocyte [12] = assay: Cytoprotective activity in human lymphocytes obtained from FRDA patient assessed as viable cells at 0.1 uM after 16 hrs by trypan blue exclusion assay; format: functional; settings: read-out: Activity
Procedure, shortened: (§2)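 Lymphocytes from FRDA or Leigh's syndrome patients, grown in RPMI-1640 with 15% fetal calf serum and 2 mM glutamine, kept in log phase. Test agents at 0.1, 0.5 and 2.5 µM; diethyl maleate (DEM) added to deplete glutathione and induce oxidative stress. Viability expressed relative to untreated cells (100%). Values are mean ± SD/SEM as tabulated.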

Lymphocyte [13] = assay: Cytoprotective activity in human lymphocytes obtained from FRDA patient assessed as viable cells at 0.5 uM after 16 hrs by trypan blue exclusion assay; format: functional; settings: read-out: Activity; procedure, shortened: as §2
Lymphocyte [14] = assay: Cytoprotective activity in human lymphocytes obtained from FRDA patient assessed as viable cells at 2.5 uM after 16 hrs by trypan blue exclusion assay; format: functional; settings: read-out: Activity; procedure, shortened: as §2
Lymphocyte [15] = assay: Cytoprotective activity in human lymphocytes obtained from Leigh's syndrome patient assessed as viable cells at 0.1 uM after 16 hrs by trypan blue exclusion assay; format: functional; settings: read-out: Activity; procedure, shortened: as §2
Lymphocyte [16] = assay: Cytoprotective activity in human lymphocytes obtained from Leigh's syndrome patient assessed as viable cells at 0.5 uM after 16 hrs by trypan blue exclusion assay; format: functional; settings: read-out: Activity; procedure, shortened: as §2
Lymphocyte [17] = assay: Cytoprotective activity in human lymphocytes obtained from Leigh's syndrome patient assessed as viable cells at 2.5 uM after 16 hrs by trypan blue exclusion assay; format: functional; settings: read-out: Activity; procedure, shortened: as §2
[18] = Drug metabolism in bovine liver microsomes at 25 uM after 30 mins by reverse phase HPLC analysis; format: ADME, Bos taurus; settings: cattle, read-out: Drug metabolism
Procedure, shortened: (§3)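 Compounds incubated 30 min with activated bovine liver microsomes. Remaining parent compound quantified by reversed-phase HPLC and expressed as % recovered; mean ± SD.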

Bos taurus [19] = species on record: Bos taurus; assay: Inhibition of bovine heart mitochondrial NADH oxidase complex I/III/IV assessed as remaining activity by spectrophotometry relative to untreated control
Lymphocyte [20] = assay: Cytoprotective activity in human lymphocytes obtained from FRDA patient assessed as viable cells after 16 hrs by trypan blue exclusion assay; format: functional, cell-based; procedure, shortened: as §2
Lymphocyte [21] = assay: Cytoprotective activity in human lymphocytes obtained from Leigh's syndrome patient assessed as viable cells after 16 hrs by trypan blue exclusion assay; format: functional, cell-based; procedure, shortened: as §2
[22] = Metabolic stability in bovine liver microsomes at 25 uM after 30 mins by reverse phase HPLC analysis; format: ADME, Bos taurus; settings: cattle, read-out: Stability; procedure, shortened: as §3
Lymphocyte [23] = assay: Inhibition of oxidative stress-induced mitochondrial membrane depolarization in diethyl maleate-treated human lymphocytes obtained from FRDA patient assessed as cells with intact mitochondrial membrane potential pretreated for 16 hrs using TMRM by FACS analysis; format: functional, cell-based

| Structure (SMILES) | Activity (Bos taurus [1]) [%] | Activity (Bos taurus [2]) [%] | Activity (Bos taurus [3]) [%] | inhibition (Lymphocyte [4]) | inhibition (Lymphocyte [5]) | Activity (Lymphocyte [6]) [%] | Activity (Lymphocyte [7]) [%] | Activity (Lymphocyte [8]) [%] | Activity (Lymphocyte [9]) [%] | Activity (Lymphocyte [10]) [%] | Activity (Lymphocyte [11]) [%] | viability at 0.1 µM (Lymphocyte [12]) [%] | viability at 0.5 µM (Lymphocyte [13]) [%] | viability at 2.5 µM (Lymphocyte [14]) [%] | viability at 0.1 µM (Lymphocyte [15]) [%] | viability at 0.5 µM (Lymphocyte [16]) [%] | viability at 2.5 µM (Lymphocyte [17]) [%] | inhibition (Bos taurus [19]) | Activity (Lymphocyte [20]) | Activity (Lymphocyte [21]) | other results |
| --- | --- | --- | --- | --- | --- | --- | --- | --- | --- | --- | --- | --- | --- | --- | --- | --- | --- | --- | --- | --- | --- |
| Cc1c(N(C)C)nc(CCCCCCCCCCO)c(O)c1C | 27 | 9 | 6 | inactive | inactive | 36 | 24 | 50 | 50 | 20 | 3 | 17 | 28 | 87 | 20 | 36 | 74 | Dose-dependent effect | Dose-dependent effect | Dose-dependent effect | metabolised at 0.5 h, 25 µM [18]: 60% |
| CCCCCCCCCCCCCCCCCCCc1nc(N(C)C)c(C)c(C)c1O | 93 | 88 | 85 | inactive | inactive | 44 | 24 | 65 | 102 | 102 | 99 | 17 | 38 | 76 | 4 | 7 | 66 | Dose-dependent effect | Dose-dependent effect | Dose-dependent effect | remaining at 0.5 h, 25 µM [22]: 50% |
| CCCCCCCCCCCCCCCCc1nc(N2CCC2)c(C)c(C)c1O | 93 | 94 | 95 | Active | Active | 68 | 54 | 85 | 92 | 70 | 38 | 54 | 70 | 87 | 13 | 82 | 81 | Dose-dependent effect | Dose-dependent effect | Dose-dependent effect | remaining at 0.5 h, 25 µM [22]: 95% |
| CCCCCCCCCCCCCCCCCCCc1c(C)c(N(C)C)nc(C)c1O | 98 | 83 | 81 | inactive | inactive | 42 | 23 | 64 | 106 | 103 | 86 | 20 | 50 | 87 | 8 | 8 | 87 | Dose-dependent effect | Dose-dependent effect | Dose-dependent effect | remaining at 0.5 h, 25 µM [22]: 50% |
| CCCCCCCCCCc1c(C)c(N(C)C)nc(C)c1O | 49 | 35 | 8 | Active | Active | 78 | 60 | 89 | 87 | 40 | 2 | 34 | 84 | 86 | 19 | 87 | 86 | Dose-dependent effect | Dose-dependent effect | Dose-dependent effect | inhibition (Lymphocyte [23]): Dose-dependent effect; remaining at 0.5 h, 25 µM [22]: 70% |
| CCCCCCCCCCCCCCCCc1c(C)c(N2CCC2)nc(C)c1O | 95 | 89 | 79 | Active | Active | 72 | 55 | 89 | 98 | 76 | 50 | 58 | 79 | 92 | 18 | 95 | 92 | Dose-dependent effect | Dose-dependent effect | Dose-dependent effect | remaining at 0.5 h, 25 µM [22]: 95% |

Source: ChEMBL document CHEMBL3352113, “Cytoprotective pyridinol antioxidants as potential therapeutic agents for neurodegenerative and mitochondrial diseases” (Bioorg Med Chem, 2014)
